Reference: ChEMBL document CHEMBL1221177, “Secramine inhibits Cdc42-dependent functions in cells and Cdc42 activation in vitro” (Nat Chem Biol, 2006)
Active and inactive are the calls of the source. The calls are words filed in the database; no cut-off is given here.

Legend:
Xenopus laevis [1] = species: Xenopus laevis; assay: Inhibition of actin polymerization in N-WASP VCA-stimulated Xenopus laevis egg extract at 10 uM after 1.5 mins by fluorescence assay
Outline: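 Xenopus laevis egg extract added at 4 °C to vehicle or compound, followed by VCA polypeptide. Pyrene-actin polymerization then followed by fluorescence in a cuvette at 21 °C.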

[2] = target: T1, Cell division control protein 42 homolog (Homo sapiens, UniProt P60953); assay: Effect on GEF interaction with PIP2-stimulated Cdc42 at 25 uM by liquid scintillation counting
Target sequence in this assay (P60953 whole entry, looked up): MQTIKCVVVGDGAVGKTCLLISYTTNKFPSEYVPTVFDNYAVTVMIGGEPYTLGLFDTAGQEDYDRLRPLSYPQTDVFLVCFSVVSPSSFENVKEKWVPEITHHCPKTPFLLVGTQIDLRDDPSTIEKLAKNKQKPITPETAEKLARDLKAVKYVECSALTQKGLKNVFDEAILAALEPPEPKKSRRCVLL

BSC-1 [3] = assay: Inhibition of VSVG-EGFP anterograde transport from endoplasmic reticulum to golgi complex of african green monkey BSC1 cells at 12.5 uM after 3 hrs by epifluorescence microscopy; format: functional, cell-based; conditions: Chlorocebus aethiops
Outline: (§1)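 BS-C-1 monkey kidney cells expressing temperature-sensitive VSVG-EGFP, held at 40 °C to trap cargo in the ER, then shifted to 32 °C in 100 µg ml-1 cycloheximide. Compound or vehicle (1% DMSO) present during transport. Cells fixed 3 h after release and imaged by wide-field fluorescence. Surface versus perinuclear (beta-COP-costained Golgi) cargo scored. IC50 from dose-response curves, s.e.m. (n = 4).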

[4] = target: T1, Cell division control protein 42 homolog; assay: Inhibition of nucleotide exchange activity of PIP2-stimulated Cdc42 at 25 uM by liquid scintillation counting
Target sequence in this assay (P60953 whole entry, looked up): as above

[5] = target: Cdc42 protein (Xenopus laevis) (UniProt Q9DDV6); assay: Inhibition of CDC42-mediated actin polymerization in PIP2-stimulated Xenopus laevis egg extract at 0.1 to 100 uM by fluorescence assay
[6] = target: Cdc42 protein (Xenopus laevis) (UniProt Q9DDV6); assay: Inhibition of PIP2 liposome-stimulated Cdc42 activation in Xenopus laevis egg extract assessed as inhibition of association of Cdc42(GTPgammaS) with GST-PBD at 50 uM by Western blot analysis
Outline: (§2)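 Xenopus egg extract (8 mg/ml) with 0.2 mM ATP and 10 µM latrunculin B at 4 °C, moved to 25 °C; compound or vehicle 5 min, then 20 µM GTPγS and 20 µM PIP2 liposomes (48:48:4) 10 min, then 2.5 µM GST-PBD 10 min. Lysis buffer plus glutathione-Sepharose, 45 min at 4 °C; bound Cdc42 by western blot.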

[7] = target: T1, Cell division control protein 42 homolog; assay: Effect on nucleotide binding activity of PIP2-stimulated Cdc42 at 25 uM by liquid scintillation counting
Target sequence in this assay (P60953 whole entry, looked up): as above

Lipid bilayer [8] = assay: Binding affinity to phosphatidylinositol 4,5-bisphosphate liposome assessed as dynamin2-stimulated GTP hydrolysis at 250 uM by scintillation counting
Outline: (§3)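 Truncated His-tagged human dynamin 2 (proline-rich domain, aa 736–866, deleted), expressed in BL21, mixed with PIP2 liposomes (65:32:3 PC:PI:PIP2, 0.1-µm extruded) and compound in 1% DMSO vehicle. 20 µM [γ-32P]GTP added in Tris pH 7.5/150 mM NaCl/2.5 mM MgCl2/DTT, 25 °C. After 20 min, charcoal-quenched aliquot centrifuged and released 32P-phosphate scintillation counted; s.e.m., n = 3.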

BSC-1 [9] = assay: Effect on transferrin translocation from golgi complex to endoplasmic reticulum of african green monkey BSC1 cells at 12.5 uM after 2.5 hrs by epifluorescence microscopy; format: functional, cell-based; conditions: Chlorocebus aethiops
[10] = target: T1, Cell division control protein 42 homolog; assay: Effect on Cdc42-mediated cellular response in human U373MG cells assessed as reorientation of golgi complex 15 uM after 6 hrs by epifluorescence assay; format: cell-based; conditions: U-373MG ATCC
Outline: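 Confluent U373MG human astrocytoma monolayer preincubated 1 h with 15 µM compound or vehicle, then scratched. At 0 and 6 h fixed, stained with Hoechst and anti-giantin; cells at wound edge with Golgi in the forward 120° sector facing scratch scored polarized. Epifluorescence; s.e.m., n = 3, >100 cells per condition.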
Target sequence in this assay (P60953 whole entry, looked up): as above

[11] = target: Cdc42 protein (Xenopus laevis) (UniProt Q9DDV6); assay: Inhibition of GST-PBD binding to Cdc42 in Xenopus laevis egg extract assessed as Cdc42(GTPgammasS) activation at 50 uM treated after addition of GST-PBD by Western blot analysis
BSC-1 [12] = assay: Inhibition of VSVG-EGFP anterograde transport from endoplasmic reticulum to plasma membrane of african green monkey BSC1 cells after 3 hrs by epifluorescence microscopy; format: functional, cell-based; conditions: Chlorocebus aethiops, BSC-1, 3 h; outline: as §1
Xenopus laevis [13] = species: Xenopus laevis; assay: Inhibition of actin polymerization in N-WASP VCA-stimulated Xenopus laevis egg extract at 20 uM after 1.5 mins by fluorescence assay
[14] = target: T1, Cell division control protein 42 homolog; assay: Inhibition of Cdc42 binding to PIP2 liposomes at 100 uM after 10 mins
Outline: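 Pure 0.5 µM prenylated Cdc42-RhoGDI1 complex, 1 µM RhoGDI1, 1 mM PIP2 liposomes, 100 µM compound or 2% DMSO in reaction buffer, 25 °C. After 10 min, spun 10 min at 200,000g; pellet dot-blotted with anti-Cdc42, quantified and normalized to vehicle; s.e.m., n = 4.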
Target sequence in this assay (P60953 whole entry, looked up): as above

BSC-1 [15] = assay: Effect on transferrin endocytosis in african green monkey BSC1 cells at 12.5 uM after 2.5 hrs by epifluorescence microscopy; format: functional, cell-based; conditions: Chlorocebus aethiops
Cdc42 protein = Cdc42 protein (Xenopus laevis, UniProt Q9DDV6); assay: Inhibition of CDC42-mediated actin polymerization in PIP2-stimulated Xenopus laevis egg extract after 6 mins by fluorescence assay
[16] = target: T1, Cell division control protein 42 homolog; assay: Inhibition of GEF-independent nucleotide exchange activity of nonprenylated Cdc42 at 100 uM after 10 mins in presence of 4 mM EDTA
Target sequence in this assay (P60953 whole entry, looked up): as above

[17] = target: Cdc42 protein (Xenopus laevis) (UniProt Q9DDV6); assay: Inhibition of PIP2 liposome-stimulated Cdc42 activation in Xenopus laevis egg extract assessed as inhibition of association of Cdc42(GTPgammaS) with GST-PBD at 1 to 25 uM by Western blot analysis; outline: as §2
[18] = target: Cell division control protein 42 homolog (Rattus norvegicus) (UniProt Q8CFN2); assay: Inhibition of Cdc42 binding to rat liver golgi membrane at 10 to 150 uM by Western blot analysis
Outline: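 Bovine brain cytosol incubated with compound or 1% DMSO, then 20 µM GTPγS and 0.2 mg/ml rat liver Golgi membranes added. Membrane-bound Cdc42 and β-COP analyzed by western blot.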

MDCK [19] = assay: Increase in p75-GFP transport from golgi complex of MDCK cells at 10 uM after 20 mins by fluorescence assay; format: functional, cell-based; conditions: Canis lupus familiaris
Outline: (§4)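 Nonpolarized MDCK cells expressing NCAM-GFP or p75-GFP in 0.5% BSA; cargo held in Golgi at 20 °C for 30–60 min, then compound or vehicle for 20 min before shift to 32 °C. Perinuclear GFP normalized to total cell fluorescence, expressed as % of t = 0 Golgi signal; s.d., n = 2, 20 cells per condition.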

BSC-1 [20] = assay: Effect on perinuclear localization of trans-Golgi network in african green monkey BSC1 cells at 12.5 uM after 2.5 hrs by epifluorescence microscopy; format: functional, cell-based; conditions: Chlorocebus aethiops
MDCK [21] = assay: Decrease in NCAM-GFP transport from golgi complex of MDCK cells at 10 uM after 20 mins by fluorescence assay; format: functional, cell-based; conditions: Canis lupus familiaris; outline: as §4
[22] = target: Cdc42 protein (Xenopus laevis) (UniProt Q9DDV6); assay: Inhibition of GST-PBD binding to Cdc42 in Xenopus laevis egg extract assessed as Cdc42(GTPgammasS) activation at 50 uM treated before addition of GST-PBD by Western blot analysis
[23] = target: Cdc42 protein (Xenopus laevis) (UniProt Q9DDV6); assay: Effect on GST-PBD binding to recombinant nonprenylated Cdc42 in PIP2 liposome-stimulated Xenopus laevis egg extract at 50 uM by Western blot analysis
Outline: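 Xenopus egg extract treated 5 min with compound or vehicle, then 20 nM recombinant nonprenylated Cdc42 (GTPγS or GDP) 10 min, then GST-PBD 10 min. Pulled down on glutathione-Sepharose and Cdc42 detected by western blot; GST-PBD stained with Ponceau S as loading control.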

Lipid bilayer [24] = assay: Binding affinity to phosphatidylinositol 4,5-bisphosphate liposome at 50 uM by electron microscopy
Outline: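 PIP2 liposomes (100 µM) incubated with compound or 1% DMSO, with 1% Triton X-100 as comparator. Samples in reaction buffer adsorbed on glow-discharged carbon grids, negatively stained with 1.2% uranyl acetate and imaged by EM at 80 kV.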

Lipid bilayer [25] = assay: Binding affinity to phosphatidylinositol 4,5-bisphosphate liposome assessed as dynamin2-stimulated GTP hydrolysis at 25 uM by scintillation counting; outline: as §3
[26] = target: T1, Cell division control protein 42 homolog; assay: Inhibition of GEF-independent nucleotide exchange activity of prenylated Cdc42 assessed as protein dissociation from […] complex at 100 uM after 3 mins in presence of 4 mM Mg2+ chelator EDTA
[27] = target: T1, Cell division control protein 42 homolog; assay: Inhibition of GEF-independent nucleotide exchange activity of prenylated Cdc42 after 3 mins in presence of 4 mM Mg2+ chelator EDTA
Outline: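 GDP/[35S]GTPγS exchange by 0.5 µM prenylated Cdc42-RhoGDI1 complex with 1 µM RhoGDI1 and 100 µM PIP2 liposomes, 4 mM EDTA replacing GEF, in Tris pH 7.5 reaction buffer at 25 °C. Started with 10 µM [35S]GTPγS; reactions sampled at 3 min, filtered on nitrocellulose and scintillation counted; s.e.m., n = 3.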
Target sequence in this assay (P60953 whole entry): as the sequence (P60953 whole entry, looked up) above

Sequence of Cdc42 protein (Xenopus laevis) (Q9DDV6 as listed by the source): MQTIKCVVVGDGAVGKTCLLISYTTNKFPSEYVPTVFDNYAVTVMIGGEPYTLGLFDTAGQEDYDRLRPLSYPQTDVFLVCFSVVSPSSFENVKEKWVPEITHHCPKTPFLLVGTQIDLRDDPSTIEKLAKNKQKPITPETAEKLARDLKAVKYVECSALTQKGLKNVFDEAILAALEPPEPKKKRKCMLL
Sequence of Cdc42 protein (Q9DDV6 whole entry): as the sequence (Q9DDV6 as listed by the source) above
Sequence of Cell division control protein 42 homolog (Rattus norvegicus) (Q8CFN2 whole entry, looked up): as the sequence (P60953 whole entry, looked up) above

Compound | Activity [2] | inhibition (BSC-1 [3]) | inhibition [4] | Activity [5] | Activity [7] | IC50 (BSC-1 [12]) [µM] | IC50 (Cdc42 protein) [µM] | inhibition [26] | IC50 [27] [µM] | other results
C/C1=C/C(=O)O[C@@H]2C[C@@H](CC[C@H](C)/C=C\CC1)O[C@@](O)([C@@H]1CSC(=O)N1)C2 |  |  |  |  |  |  |  |  |  | inhibition (Xenopus laevis [1]): Active
COc1ccc(CS[C@@H]2C/C(=N/OCc3ccccc3)C[C@H]3Oc4c(Br)c(OCC5CC5)cc5c4[C@]32C[C@@H](CO)N(C(C)=O)C5)cc1 | inactive | inactive | inactive | inactive | inactive |  |  |  |  | inhibition [6]: inactive
NC[C@@H]1O[C@H](O[C@H]2[C@@H](O)[C@H](O[C@@H]3[C@@H](O)[C@H](N)C[C@H](N)[C@H]3O[C@H]3O[C@H](CN)[C@@H](O)[C@H](O)[C@H]3N)O[C@@H]2CO)[C@H](N)[C@@H](O)[C@@H]1O |  |  |  |  |  |  |  |  |  | Activity (Lipid bilayer [8]): Active
COc1ccc(CS[C@@H]2C/C(=N/OCc3ccccc3)C[C@H]3Oc4c(Br)c(OCC5CC5)cc5c4[C@]32C[C@@H](CO)NC5)cc1 [SECRAMINE A] | inactive | inactive | Active | Active | inactive | 12 | 1 | inactive | 9 | Activity (BSC-1 [9]): inactive; Activity [10]: 45%; inhibition [11]: inactive; inhibition (Xenopus laevis [13]): inactive; inhibition [14]: Active; Activity (BSC-1 [15]): inactive; inhibition [16]: inactive; inhibition [17]: Active; inhibition [18]: Active; inhibition (MDCK [19]): Active; Activity (BSC-1 [20]): inactive; inhibition (MDCK [21]): Active; inhibition [22]: Active; Activity [23]: inactive; Activity (Lipid bilayer [24]): inactive; Activity (Lipid bilayer [25]): inactive
CO/N=C1\C[C@H]2Oc3c(Br)c(OCC4CC4)cc4c3[C@@]2(C[C@@H](CO)NC4)[C@H](SCc2ccc(OC)cc2)C1 [SECRAMINE B] | inactive | inactive | Active | Active | inactive | 12 | 3 | inactive | 7 | 
